Consider 1 compound from ChEMBL document CHEMBL4017500 (J Med Chem, 2017).

In one series the test system is HEK293. As to the kind of experiment: Cytotoxicity against HEK293 cells assessed as reduction in cell viability up to 400 uM after 4 to 24 hrs by Cell-titer blue reagent based spectrophotometric assay. As to conditions: human. In a few lines:
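HEK293 cells seeded at 10,000/well 12 h before treatment. Exposed to compound or DMSO vehicle for 4 or 24 h in DMEM with 10% serum and penicillin-streptomycin, n=6 per treatment per time point. Cell-Titer Blue added for 1 h, fluorescence read at 536ex/595em. Viability relative to vehicle (=1.0); ANOVA with Tukey post-hoc.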

Series [1] in a line: Selectivity ratio of compound effect for inhibition of bacterial MBP-fused NDM1 expressed in Escherichia coli BL21(DE3) to compound effect for inhibition of human MMP2 (Tyr110 to Asp452 residues) expressed in yeast.
Series [2] relates to Escherichia coli. Briefly: Effect on growth of Escherichia coli isolate Ah8.75 at 100 mg/L after 18 to 20 hrs by broth microdilution assay. In a few lines:
(§1)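 Mueller-Hinton broth microdilution per CLSI, triplicate. blaNDM-1 clinical isolates grown from OD600 0.1 to 0.224 (~1–2 × 10^8 CFU/mL), diluted 3 μL into 4997 μL MH, and 100 μL added to 100 μL of compound (100 mg/L) alone. Incubated 37 °C for 18–20 h, then scored for growth.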

The target in series [3] is Metallo-beta-lactamase type 2 (Klebsiella pneumoniae) (UniProt C7C422). As to the kind of experiment: Inhibition of NDM1 in Klebsiella pneumoniae isolate Pd1.50 assessed as potentiation of imipenem-induced antibacterial activity by measuring imipenem MIC at 100 mg/L after 18 to 20 hrs by broth microdilution assay (reference value: 8 mg/L). (Dilution methods test growth across graded concentrations, often in twofold steps.)
Chain of Metallo-beta-lactamase type 2 (Klebsiella pneumoniae) (C7C422 whole entry): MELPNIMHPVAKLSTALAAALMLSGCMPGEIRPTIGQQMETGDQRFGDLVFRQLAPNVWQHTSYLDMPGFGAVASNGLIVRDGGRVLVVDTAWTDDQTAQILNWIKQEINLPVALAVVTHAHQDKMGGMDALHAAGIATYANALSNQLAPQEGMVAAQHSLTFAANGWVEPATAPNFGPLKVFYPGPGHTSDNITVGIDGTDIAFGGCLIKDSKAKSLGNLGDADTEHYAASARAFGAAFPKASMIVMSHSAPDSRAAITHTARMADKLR

Series [4] in a line: Selectivity ratio of compound effect for inhibition of bacterial MBP-fused NDM1 expressed in Escherichia coli BL21(DE3) to compound effect for inhibition of human MMP12 (Phe99 to Leu271 residues) expressed in Escherichia coli.
The subject of series [5] is Escherichia coli. Briefly: Effect on growth of Escherichia coli isolate Ch8.70 at 100 mg/L after 18 to 20 hrs by broth microdilution assay. In a few lines:
as §1

Series [6] relates to Bacteria. Briefly: Inhibition of bacterial MBP-fused NDM1 expressed in Escherichia coli BL21(DE3) ausing fluorocillin as substrate preincubated for 20 mins followed by substrate addition measured at 1 sec time interval for 25 mins in presence of ZnSO4 by fluorescence assay.
The test system of series [7] is Escherichia coli. As to the kind of experiment: Inhibition of NDM1 in Escherichia coli isolate Ah8.74 assessed as potentiation of imipenem-induced antibacterial activity by measuring imipenem MIC at 100 mg/L after 18 to 20 hrs by broth microdilution assay (reference value: 8 mg/L).
The test system of series [8] is Klebsiella pneumoniae. As to the kind of experiment: Effect on growth of Klebsiella pneumoniae isolate Cm1.62 at 100 mg/L after 18 to 20 hrs by broth microdilution assay. A digest of the protocol: as §1
In series [9] the test system is Klebsiella pneumoniae. As to the kind of experiment: Effect on growth of Klebsiella pneumoniae isolate Pd1.55 at 100 mg/L after 18 to 20 hrs by broth microdilution assay. In a few lines:
as §1

Series [10] concerns Escherichia coli. As to the kind of experiment: Inhibition of NDM1 in Escherichia coli isolate Ah8.71 assessed as potentiation of imipenem-induced antibacterial activity by measuring imipenem MIC at 100 mg/L after 18 to 20 hrs by broth microdilution assay (reference value: 16 mg/L).
For series [11], the system named is Escherichia coli. As to the kind of experiment: Effect on growth of Escherichia coli isolate Ch8.69 at 100 mg/L after 18 to 20 hrs by broth microdilution assay. In a few lines:
as §1

Series [12] has as its target Metallo-beta-lactamase type 2 (Serratia marcescens, UniProt P52699). As to the kind of experiment: Inhibition of Serratia marcescens IMP1 expressed in Escherichia coli BL21(DE3) using fluorocillin as substrate preincubated for 10 mins followed by substrate addition measured after 20 mins by HTS assay.
For series [13], the system named is Bacteria. As to the kind of experiment: Binding affinity to bacterial NDM-1 expressed in Escherichia coli BL21(DE3) assessed as Zn2+ stripping at. A digest of the protocol: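 NDM-1 (8 μM final) in 50 mM HEPES pH 7.5 mixed with compound at 0–128 μM for 30 min. Then dialyzed 4 h against metal-free 50 mM HEPES pH 7.5. Residual Zn(II) measured by ICP-AES at 213.856 nm.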

The nature of series [14]: Metal chelating activity assessed as Co2+-compound complex formation at 1 equiv by 1H NMR spectroscopic method. Type of series: functional. In a few lines: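 Apo-NDM-1 concentrated to ~1 mM and given 2 equivalents of CoCl2, in 50 mM HEPES, 150 mM NaCl, 10% D2O, pH 6.8. Compounds, from DMSO stocks of 50–100 mM, titrated in. 1H NMR spectra recorded at 292 K at 300.16 MHz.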

In series [15] the target is Metallo-beta-lactamase type 2 (Klebsiella pneumoniae) (UniProt C7C422). Briefly: Inhibition of NDM1 in Klebsiella pneumoniae isolate Pd1.55 assessed as potentiation of imipenem-induced antibacterial activity by measuring imipenem MIC at 100 mg/L after 18 to 20 hrs by broth microdilution assay (reference value: 8 mg/L).
Series [16] concerns the target 72 kDa type IV collagenase (Homo sapiens) (UniProt P08253). Briefly: Inhibition of human MMP2 (Tyr110 to Asp452 residues) expressed in yeast at 10 uM using Mca-Pro-LeuGly-Leu-Dpa-Ala-Arg-NH2.AcOH as substrate preincubated for 30 mins followed by substrate addition measured after 20 mins by fluorescence assay relative to control. A digest of the protocol:
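Human recombinant MMP-2 (1.16 U/well) or MMP-12 (0.007 U/well) in 50 mM HEPES, 10 mM CaCl2, 0.05% Brij-35, pH 7.5. Enzyme and inhibitor pre-incubated 30 min at 37 °C, then OmniMMP fluorogenic substrate (4 μM) added. Fluorescence rise followed 20 min at ex/em 320/400 nm. Activity relative to no-inhibitor wells, with 200 μM NSA as 0%. Run in triplicate.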

In series [17] the test system is Bacteria. As to the kind of experiment: Binding affinity to bacterial NDM-1 expressed in Escherichia coli BL21(DE3) assessed as intrinsic tryptophan fluorescence quenching up to 32 uM after 30 mins by luminescence spectrometric method relative to control. A digest of the protocol:
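NDM-1 at 2 μM final in 50 mM HEPES pH 7.5 mixed with compound at 4–32 μM, incubated 30 min. Emission scanned 300–400 nm with excitation at 280 nm. Relative tryptophan fluorescence read at 348 nm, with buffer set to 0% and inhibitor-free NDM-1 to 100%. Control run with 2 μM L-tryptophan in place of enzyme.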

In series [18] the target is Carbonic anhydrase 2 (Homo sapiens) (UniProt P00918). Briefly: Inhibition of human carbonic anhydrase 2 at 50 to 100 uM using p-nitrophenyl acetate as substrate preincubated for 10 mins followed by substrate addition measured for 15 mins. In a few lines:
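hCAII (100 nM) in 50 mM HEPES pH 8.0 pre-incubated with inhibitor for 10 min at 30 °C. p-Nitrophenyl acetate (500 μM) then added and absorbance at 405 nm followed 15 min. Activity relative to no-inhibitor wells, with 50 μM benzene sulfonamide as 0%. Run in triplicate.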

pIC50: −log10 of the molar value. The source made the active and inactive calls. The rule behind the calls is not given here.

Chain of 72 kDa type IV collagenase (Homo sapiens) (P08253 110-660 limits assumed): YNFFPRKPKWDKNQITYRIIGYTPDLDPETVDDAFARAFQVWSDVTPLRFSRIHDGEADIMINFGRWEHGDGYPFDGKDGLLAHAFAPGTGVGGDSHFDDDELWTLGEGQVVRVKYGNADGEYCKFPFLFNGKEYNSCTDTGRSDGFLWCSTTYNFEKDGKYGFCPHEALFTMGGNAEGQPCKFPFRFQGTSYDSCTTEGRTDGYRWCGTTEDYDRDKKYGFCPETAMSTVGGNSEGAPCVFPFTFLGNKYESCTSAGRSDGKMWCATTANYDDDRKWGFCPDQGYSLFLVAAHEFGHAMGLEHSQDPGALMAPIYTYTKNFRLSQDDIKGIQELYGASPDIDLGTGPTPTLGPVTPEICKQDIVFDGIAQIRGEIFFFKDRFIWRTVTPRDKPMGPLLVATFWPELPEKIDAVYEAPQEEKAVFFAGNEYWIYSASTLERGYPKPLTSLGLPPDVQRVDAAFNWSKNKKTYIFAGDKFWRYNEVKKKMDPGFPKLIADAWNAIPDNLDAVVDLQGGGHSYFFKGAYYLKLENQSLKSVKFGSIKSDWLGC
Chain of Metallo-beta-lactamase type 2 (P52699 whole entry): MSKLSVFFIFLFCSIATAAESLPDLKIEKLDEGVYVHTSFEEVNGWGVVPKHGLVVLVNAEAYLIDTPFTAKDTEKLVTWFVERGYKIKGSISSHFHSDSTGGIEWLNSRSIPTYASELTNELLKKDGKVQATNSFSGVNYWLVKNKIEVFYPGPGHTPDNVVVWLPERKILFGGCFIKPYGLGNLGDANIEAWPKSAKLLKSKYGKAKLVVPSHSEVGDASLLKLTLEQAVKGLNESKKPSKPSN

A word on the inhibition: it is the relative decrease from the control value, in per cent. As usually defined, the pIC50 is the IC50 on a negative log10 scale, so that one unit is a factor of ten. A high value points to a low IC50. Regarding `Nc1cccc(-c2cc(C(=O)O)nc(C(=O)O)c2)c1`, the Activity entry in the series on HEK293, with Escherichia coli [2], with Escherichia coli [5], in the series with Klebsiella pneumoniae [8], in the series on Klebsiella pneumoniae [9] and in the series on Escherichia coli [11] was “Non-Toxic” in each case. The Activity with Bacteria [17] fell in the range of 50 to 60%. Moreover, the Selectivity ratio in series [1] and in series [4] was 100 to 1000 each time. Further, the MIC in series [3] was found to be 0.5 µg/mL; in the series on Escherichia coli [7], 0.5 µg/mL; in the series with Escherichia coli [10], 1 µg/mL; in series [15] it was 0.5 µg/mL. Also, the inhibition entry in the series on Bacteria [6] was “Active”. In series [12], this compound showed a negative-log IC50 (pIC50) of 6.62. Also, in the series on Bacteria [13], the result was inactive. Besides, the result in [14] was Active. Moreover, the figures for the inhibition in series [16] and in series [18] were below 6% and below 50%, respectively.
